As usually defined, the logP is a log measure of how a compound divides between an organic and an aqueous phase. Low values mean a more hydrophilic compound, high ones a more lipophilic compound. For orientation: Ki means a measure of affinity in units of concentration, obtained from inhibition or displacement. A lower Ki goes with a stronger hold on the target. What is called logD is lipophilicity at a set pH, counting ionised and neutral species. Higher therefore signals a more lipophilic compound.

The text below walks through data of ChEMBL document CHEMBL1268917, “Synthesis and biological evaluation of radio-iodinated benzimidazoles as SPECT imaging agents for NR2B subtype of NMDA receptor” (Bioorg Med Chem, 2010).

The target in data set [1] is Glutamate receptor ionotropic, NMDA 2B (Rattus norvegicus) (UniProt Q00960). Nature of the data set: Binding affinity to NR2B receptor in rat cerebellum at 0.09 to 0.14 nM after 30 mins by autoradiography in presence of DTG relative to control. The data set is classed as tissue-based. The note with it: tested as the 125I-labelled form. In a few lines:
(§1)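 Rinsed three times 3 min in cold buffer with 1% BSA, dipped in cold water, air-dried, exposed to imaging plates; PSL per mm² in ROIs. Expressed as % control binding; at least triplicate slices from three rats.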

Data set [2] has the same target. Briefly: Binding affinity to NR2B receptor in rat cerebellum at 0.09 to 0.14 nM after 30 mins by autoradiography in presence of Ro-256981 relative to control. Conditions: tested as the 125I-labelled form. In kind it is tissue-based. In a few lines: as §1
The target is the same in data set [3]. Nature of the data set: Binding affinity to NR2B receptor in rat cerebral cortex at 0.09 to 0.14 nM after 30 mins by autoradiography in presence of DTG relative to control. In kind it is tissue-based. The note with it: tested as the 125I-labelled form. In a few lines: as §1
The target is the same in data set [4]. Briefly: Binding affinity to NR2B receptor in rat hippocampus at 0.09 to 0.14 nM after 30 mins by autoradiography in presence of DTG relative to control. In kind it is tissue-based. Conditions: tested as the 125I-labelled form. In a few lines:
as §1

The target is the same in data set [5]. Briefly: Binding affinity to NR2B receptor in rat hippocampus at 0.09 to 0.14 nM after 30 mins by autoradiography in presence of prazosin relative to control. In kind it is tissue-based. The note with it: tested as the 125I-labelled form. In a few lines: as §1
The target is the same in data set [6]. Briefly: Binding affinity to NR2B receptor in rat cerebral cortex at 0.09 to 0.14 nM after 30 mins by autoradiography in presence of prazosin relative to control. In kind it is tissue-based. Conditions: tested as the 125I-labelled form. In a few lines:
as §1

The target is the same in data set [7]. Nature of the data set: Binding affinity to NR2B receptor in rat cerebellum at 0.09 to 0.14 nM after 30 mins by autoradiography in presence of prazosin relative to control. Conditions: tested as the 125I-labelled form. The data set is classed as tissue-based. In a few lines: as §1
The nature of data set [8]: Lipophilicity, log P of the compound. The data set is classed as physicochemical. Conditions: octanol/water.
Data set [9] deals with Glutamate receptor ionotropic, NMDA 2B (Rattus norvegicus) (UniProt Q00960). Nature of the data set: Binding affinity to NR2B receptor in rat cerebral cortex at 0.09 to 0.14 nM after 30 mins by autoradiography in presence of Ro-256981 relative to control. The data set is classed as tissue-based. The note with it: tested as the 125I-labelled form. In a few lines: as §1
Chain of Glutamate receptor ionotropic, NMDA 2B (Rattus norvegicus) (Q00960 27-1482 limits assumed): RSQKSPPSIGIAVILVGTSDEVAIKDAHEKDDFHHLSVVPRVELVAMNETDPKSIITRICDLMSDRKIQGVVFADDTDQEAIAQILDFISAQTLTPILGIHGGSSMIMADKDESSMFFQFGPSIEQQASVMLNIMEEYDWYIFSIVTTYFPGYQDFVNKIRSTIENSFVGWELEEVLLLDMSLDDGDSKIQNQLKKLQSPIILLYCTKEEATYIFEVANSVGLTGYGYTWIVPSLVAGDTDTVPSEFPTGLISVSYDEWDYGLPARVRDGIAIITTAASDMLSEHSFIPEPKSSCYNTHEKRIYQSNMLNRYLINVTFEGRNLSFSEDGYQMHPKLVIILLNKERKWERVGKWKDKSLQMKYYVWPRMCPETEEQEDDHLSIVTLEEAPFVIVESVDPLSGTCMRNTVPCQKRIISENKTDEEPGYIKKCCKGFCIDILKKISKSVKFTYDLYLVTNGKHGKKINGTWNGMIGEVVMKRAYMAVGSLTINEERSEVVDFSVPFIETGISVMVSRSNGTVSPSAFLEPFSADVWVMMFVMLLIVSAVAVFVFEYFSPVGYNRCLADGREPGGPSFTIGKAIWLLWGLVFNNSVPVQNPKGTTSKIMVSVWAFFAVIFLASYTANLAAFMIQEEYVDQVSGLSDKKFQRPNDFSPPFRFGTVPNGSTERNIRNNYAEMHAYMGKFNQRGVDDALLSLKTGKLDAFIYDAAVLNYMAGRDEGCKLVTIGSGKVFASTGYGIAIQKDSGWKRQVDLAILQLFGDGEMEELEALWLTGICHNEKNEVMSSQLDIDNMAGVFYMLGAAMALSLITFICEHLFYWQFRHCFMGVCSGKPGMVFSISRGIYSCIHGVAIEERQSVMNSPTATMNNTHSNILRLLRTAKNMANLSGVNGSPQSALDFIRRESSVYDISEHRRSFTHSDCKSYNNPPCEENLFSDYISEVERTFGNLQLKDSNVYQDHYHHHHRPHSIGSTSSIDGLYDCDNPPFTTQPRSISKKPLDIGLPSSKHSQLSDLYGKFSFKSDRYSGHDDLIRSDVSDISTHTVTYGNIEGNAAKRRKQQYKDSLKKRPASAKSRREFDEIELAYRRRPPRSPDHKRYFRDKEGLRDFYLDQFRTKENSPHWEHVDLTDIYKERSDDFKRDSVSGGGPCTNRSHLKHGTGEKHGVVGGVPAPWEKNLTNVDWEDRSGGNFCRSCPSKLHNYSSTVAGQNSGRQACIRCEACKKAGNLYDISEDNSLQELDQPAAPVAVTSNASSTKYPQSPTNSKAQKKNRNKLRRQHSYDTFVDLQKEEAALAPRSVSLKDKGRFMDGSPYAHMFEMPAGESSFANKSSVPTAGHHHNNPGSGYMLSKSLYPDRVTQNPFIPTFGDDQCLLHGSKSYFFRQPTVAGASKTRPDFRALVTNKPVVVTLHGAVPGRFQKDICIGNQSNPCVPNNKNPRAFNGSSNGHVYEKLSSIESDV
Data set [10] addresses Glutamate receptor ionotropic, NMDA 2B (Rattus norvegicus, UniProt Q00960). Nature of the data set: Displacement of [3H]ifenprodil from NR2B receptor in rat cortical synaptic membranes. In kind it is cell membranes, Membrane. Background: Loss of bound radioactivity is the signal in a displacement assay; it reports binding, not function.
The target of data set [11] is Glutamate receptor ionotropic, NMDA 2B (Rattus norvegicus) (UniProt Q00960). Nature of the data set: Binding affinity to NR2B receptor in rat hippocampus at 0.09 to 0.14 nM after 30 mins by autoradiography in presence of Ro-256981 relative to control. The data set is classed as tissue-based. Conditions: tested as the 125I-labelled form. In a few lines:
as §1

A short description of data set [12]: Octanol-buffer partition coefficient, log D of the compound at pH 7.4. In kind it is physicochemical.

Chain of Glutamate receptor ionotropic, NMDA 2B (Q00960 whole entry): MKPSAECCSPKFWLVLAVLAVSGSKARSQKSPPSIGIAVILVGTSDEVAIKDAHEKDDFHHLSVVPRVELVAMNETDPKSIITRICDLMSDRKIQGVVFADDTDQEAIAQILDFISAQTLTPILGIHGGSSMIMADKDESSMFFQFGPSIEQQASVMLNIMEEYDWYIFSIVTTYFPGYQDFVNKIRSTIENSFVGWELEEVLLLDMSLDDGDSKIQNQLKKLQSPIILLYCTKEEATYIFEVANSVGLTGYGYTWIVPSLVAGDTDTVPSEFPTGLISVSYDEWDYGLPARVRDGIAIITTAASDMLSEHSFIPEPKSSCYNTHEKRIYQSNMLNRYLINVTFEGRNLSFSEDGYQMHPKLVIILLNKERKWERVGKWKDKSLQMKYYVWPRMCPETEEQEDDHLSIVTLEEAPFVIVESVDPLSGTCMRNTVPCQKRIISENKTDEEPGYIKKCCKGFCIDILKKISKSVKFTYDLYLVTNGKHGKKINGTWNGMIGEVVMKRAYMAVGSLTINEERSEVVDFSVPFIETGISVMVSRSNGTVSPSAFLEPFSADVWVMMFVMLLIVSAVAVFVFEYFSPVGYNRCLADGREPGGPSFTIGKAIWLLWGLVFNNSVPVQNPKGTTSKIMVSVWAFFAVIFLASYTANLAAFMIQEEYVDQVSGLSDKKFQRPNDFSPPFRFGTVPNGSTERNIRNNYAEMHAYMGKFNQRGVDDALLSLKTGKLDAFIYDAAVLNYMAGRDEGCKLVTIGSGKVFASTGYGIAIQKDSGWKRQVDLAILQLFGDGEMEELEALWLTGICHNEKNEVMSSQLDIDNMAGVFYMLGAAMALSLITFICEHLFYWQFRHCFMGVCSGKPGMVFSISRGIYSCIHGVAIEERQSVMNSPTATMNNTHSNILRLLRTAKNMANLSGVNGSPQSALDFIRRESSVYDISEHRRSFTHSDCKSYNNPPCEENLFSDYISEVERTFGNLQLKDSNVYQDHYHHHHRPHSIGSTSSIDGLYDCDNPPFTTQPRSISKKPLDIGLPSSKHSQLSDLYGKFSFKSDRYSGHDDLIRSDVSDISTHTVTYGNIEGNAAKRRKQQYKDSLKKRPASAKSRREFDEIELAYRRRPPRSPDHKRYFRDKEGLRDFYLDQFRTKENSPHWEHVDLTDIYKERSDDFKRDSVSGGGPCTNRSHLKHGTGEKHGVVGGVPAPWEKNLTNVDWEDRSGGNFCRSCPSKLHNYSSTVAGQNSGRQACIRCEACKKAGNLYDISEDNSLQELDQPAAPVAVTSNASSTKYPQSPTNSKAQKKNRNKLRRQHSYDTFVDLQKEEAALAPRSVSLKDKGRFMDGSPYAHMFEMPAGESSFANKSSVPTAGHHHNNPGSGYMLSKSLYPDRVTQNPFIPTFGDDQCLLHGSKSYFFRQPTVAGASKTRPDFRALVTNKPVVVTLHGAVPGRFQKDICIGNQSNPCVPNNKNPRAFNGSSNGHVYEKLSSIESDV

For `Oc1ccc2nc(CN3CCC(Cc4ccc(I)cc4)CC3)[nH]c2c1`, the Activity in data set [1] was determined as 101%; in data set [2], 91.8%; in data set [3], 93.5%; in [4] it was 105%; in [5] it was 92.6%; in data set [6], 95.6%. Also, the Activity amounted to 103% in data set [7], 58.3% in data set [9] and 50.9% in data set [11]. Further, the logP in [8] amounted to 3.95. This compound had a Ki in data set [10] of 7.28 nM. Besides, the logD in data set [12] is 3.95.
With `Oc1ccc2nc(CN3CCC(Oc4ccc(I)cc4)CC3)[nH]c2c1`, the Ki in data set [10] stood at 32.5 nM. This compound also displayed a logD in data set [12] of 3.74.
